In ChEMBL document CHEMBL1811904, “Preventive oral treatment with resveratrol pro-prodrugs drastically reduce colon inflammation in rodents” (J Med Chem, 2010):
Active and inactive are the calls of the source. The rule behind the calls is not given here.

Tests used:
Mus musculus [1] = test: (§1) Antiinflammatory activity in C57BL/6J mouse model of DSS-induced colon inflammation assessed as reduction in morphological signs of cell damage at 2.1 mg/kg/day, po for 21 days followed by compound dosing for 8 days co-administered with DSS followed by 2.1 mg/kg/day, po dosing for 6 days in absence of DSS measured on days 29 and day 35; type: functional, organism-based
How it was run: (§2)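 Standard chow with compound at 2.1 mg/kg day for 21 days, then 1% DSS in sterilized drinking water ad libitum for the last 8 days (29 days total); n=10 per group, with control and DSS-only groups. Distal colon sections stained with hematoxylin and eosin and scored by Araki system: 0-4 each for surface epithelial loss, crypt destruction, inflammatory cell infiltration (max 12); mean ± SEM, Kruskal-Wallis then Mann-Whitney.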

Mus musculus [2] = test: as §1, with “reduction” for “reduction in morphological signs”, “colon TNFRp55 level” for “cell damage”, “35 by chemiluminescence assay” for “35”; type: functional, organism-based
How it was run: (§3)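 After 21 days of chow with compound at 2.1 mg/kg day and 8 days of 1% DSS, distal colon mucosa (40 mg) homogenized in PBS with protease inhibitors and spun 15,000g, 30 min, 4 °C. Supernatants pooled per group to 300 µg protein and run on a 40-cytokine mouse inflammation antibody array. Chemiluminescent detection, densitometry; duplicate measurements.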

Caco-2 = test: Metabolic stability in human Caco2 cells after 6 hrs by LC-MS-MS analysis; type: ADME, cell-based; conditions: caco-2, 6 h
How it was run: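 Compounds incubated with human colon Caco-2 cells; cell media sampled at 6 h and analyzed by LC-MS-MS for parent compound and hydrolysis/conjugation products.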

Mus musculus [3] = test: (§4) Increase in Bifidobacterial count in C57BL/6J mouse distal colon mucosa with DSS-induced colon inflammation at 2.1 mg/kg/day, po for 21 days followed by compound dosing for 8 days co-administered with DSS followed by 2.1 mg/kg/day, po dosing for 6 days in absence of DSS by fecal microbiota analysis relative to control; type: functional, organism-based
How it was run: (§5)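 Fecal samples collected on days 0, 21 (before DSS) and 29 (after 8 days of 1% DSS) from mice fed 2.1 mg/kg day compound in chow. Bifidobacteria, lactobacilli, clostridia, enterobacteria and E. coli counted; ANOVA with Tukey post-hoc, mean ± SD.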

Mus musculus [4] = test: as §1, with “reduction” for “reduction in morphological signs”, “colon IL6 level” for “cell damage”, “35 by chemiluminescence assay” for “35”; type: functional, organism-based; how it was run: as §3
Mus musculus [5] = test: as §1, with “reduction” for “reduction in morphological signs”, “colon MIG level” for “cell damage”, “35 by chemiluminescence assay” for “35”; type: functional, organism-based; how it was run: as §3
CCD-18Co [6] = test: Antiinflammatory activity in human CCD-18Co cells assessed inhibition of IL1beta-induced PGE2 production at 1 to 7.5 uM after 18 hrs; type: functional, cell-based
Mus musculus [7] = test: as §1, with “reduction” for “reduction in morphological signs”, “colon MIP1gamma level” for “cell damage”, “35 by chemiluminescence assay” for “35”; type: functional, organism-based; how it was run: as §3
Mus musculus [8] = test: as §1, with “disease activity index” for “morphological signs of cell damage”; type: functional, organism-based
How it was run: (§6)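 Diet supplemented at 2.1 mg/kg day for 21 days before 8 days of 1% DSS in sterilized drinking water ad libitum; n=10 per group. Body weight followed through DSS and recovery phases; DAI combines stool blood, stool consistency and weight loss. ANOVA with Tukey post-hoc, mean ± SD.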

Mus musculus [9] = test: Effect on body weight in C57BL/6J mouse model of DSS-induced colon inflammation at 2.1 mg/kg/day, po for 21 days followed by compound dosing for 8 days co-administered with DSS followed by 2.1 mg/kg/day, po dosing for 6 days in absence of DSS measured on days 29 and day 35; type: functional, organism-based; how it was run: as §6
Mus musculus [10] = test: Antiinflammatory activity in C57BL/6J mouse model of DSS-induced colon inflammation assessed as reduction in disease activity index at 2.1 mg/kg/day, po for 8 days co-administered with DSS measure on day 8; type: functional, organism-based
How it was run: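 No pre-feeding: compound co-administered with 1% DSS in drinking water for 8 days at 2.1 mg/kg day; n=14 per group, with DSS-only and untreated control groups. DAI scored from stool blood, stool form and weight loss.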

Mus musculus [11] = test: as §1, with “preservation” for “reduction in morphological signs”, “mucosal architecture” for “cell damage”; type: functional, organism-based; how it was run: as §2
Mus musculus [12] = test: as §4, with “Clostridia” for “Bifidobacterial”; type: functional, organism-based; how it was run: as §5
Mus musculus [13] = test: as §4, with “Lactobacilli” for “Bifidobacterial”; type: functional, organism-based; how it was run: as §5
Mus musculus [14] = test: as §4, with “Reduction” for “Increase”, “Escherichia coli” for “Bifidobacterial”; type: functional, organism-based; how it was run: as §5
[15] = Cytotoxicity against human CCD-18Co cells at >10 uM after 8 hrs by MTT assay; type: cell-based
CCD-18Co [16] = test: Antiinflammatory activity in human CCD-18Co cells assessed as inhibition of IL1beta-induced PGE2 production at 2.5 to 25 uM after 18 hrs; type: functional, cell-based
CCD-18Co [17] = test: Antiinflammatory activity in human CCD-18Co cells assessed inhibition of IL1beta-induced PGE2 production at 1 uM after 18 hrs; type: functional, cell-based
Stomach = test: Stability in C57BL/6J mouse stomach at 84 mg/kg administered through intragastric route measured after 8 hrs by HPLC-MS-MS analysis; type: ADME, organism-based; set-up: dose 84 mg/kg, route intragastric; conditions: in vivo, po
How it was run: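 Healthy mice given 84 mg/kg by intragastric probe in ethanol:water (5:95, v:v); n=24 per group, three killed at each of 0.25, 0.5, 1, 2, 4, 8, 12 and 24 h. Stomach contents analyzed by HPLC-MS-MS for parent compounds and metabolites; AUC and Cmax derived.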

| SMILES | Activity (Mus musculus [1]) | Activity (Mus musculus [2]) | Stability (Caco-2) | Activity (Mus musculus [3]) | Activity (Mus musculus [4]) | Activity (Mus musculus [5]) | inhibition (CCD-18Co [6]) | Activity (Mus musculus [7]) | Activity (Mus musculus [8]) | Activity (Mus musculus [9]) | Activity (Mus musculus [10]) | Activity (Mus musculus [11]) | Activity (Mus musculus [12]) | Activity (Mus musculus [13]) | Activity (Mus musculus [14]) | Activity [15] | inhibition (CCD-18Co [16]) | inhibition (CCD-18Co [17]) | Stability (Stomach) |
| --- | --- | --- | --- | --- | --- | --- | --- | --- | --- | --- | --- | --- | --- | --- | --- | --- | --- | --- | --- |
| CCCC(=O)OC[C@H]1O[C@@H](Oc2cc(O)cc(/C=C/c3ccc(O)cc3)c2)[C@H](O)[C@@H](O)[C@@H]1O | Active | Active | Stable | Active | Active | Active | Active | Active | Active | Active | inactive | Active | Active | Active | Active |  |  |  |  |
| CCCCCCCCCCCC(=O)OC[C@H]1O[C@@H](Oc2cc(O)cc(/C=C/c3ccc(O)cc3)c2)[C@H](O)[C@@H](O)[C@@H]1O |  |  |  |  |  |  | Active |  |  |  |  |  |  |  |  | Toxic |  |  |  |
| CCCCCCCCCCCCCCCC(=O)OC[C@H]1O[C@@H](Oc2cc(O)cc(/C=C/c3ccc(O)cc3)c2)[C@H](O)[C@@H](O)[C@@H]1O |  |  |  |  |  |  | Active |  |  |  |  |  |  |  |  | Toxic |  |  |  |
| CCCCCCCC(=O)OC[C@H]1O[C@@H](Oc2cc(O)cc(/C=C/c3ccc(O)cc3)c2)[C@H](O)[C@@H](O)[C@@H]1O | Active | Active | Stable | Active | Active | Active | Active | Active | Active | Active | inactive | Active | Active | Active | Active |  |  |  |  |
| OC[C@H]1O[C@@H](Oc2cc(/C=C/c3ccc(O)cc3)cc(O[C@@H]3O[C@H](CO)[C@@H](O)[C@H](O)[C@H]3O)c2)[C@H](O)[C@@H](O)[C@@H]1O | Active | Active |  | inactive | Active | Active |  | Active | inactive | inactive | inactive | Active |  | inactive |  |  | inactive |  |  |
| OC[C@H]1O[C@@H](Oc2cc(O)cc(/C=C/c3ccc(O)cc3)c2)[C@H](O)[C@@H](O)[C@@H]1O | Active | Active |  | inactive | Active | Active |  | Active | inactive | inactive | inactive | Active |  | inactive |  |  | inactive |  |  |
| OC[C@H]1O[C@@H](Oc2ccc(/C=C/c3cc(O)cc(O[C@@H]4O[C@H](CO)[C@@H](O)[C@H](O)[C@H]4O)c3)cc2)[C@H](O)[C@@H](O)[C@@H]1O |  |  |  |  |  |  |  |  |  |  |  |  |  |  |  |  | inactive |  |  |
| OC[C@H]1O[C@@H](Oc2ccc(/C=C/c3cc(O)cc(O)c3)cc2)[C@H](O)[C@@H](O)[C@@H]1O |  |  |  |  |  |  |  |  |  |  |  |  |  |  |  |  | Active |  |  |
| CCCCCCCCCCCCCCCCCC(=O)OC[C@H]1O[C@@H](Oc2cc(O)cc(/C=C/c3ccc(O)cc3)c2)[C@H](O)[C@@H](O)[C@@H]1O |  |  |  |  |  |  | Active |  |  |  |  |  |  |  |  | Toxic |  |  |  |
| Oc1ccc(/C=C/c2cc(O)cc(O)c2)cc1 [RESVERATROL] | Active | Active | Stable | inactive | Active | Active |  | Active | inactive | inactive | inactive | Active | Active | inactive | Active |  | Active | Active | Stable |
